{"source": "PubChem BioAssay AID775", "about": "(SRMLSC, 2007)", "note": "Hit rate of the full screen: of about 130,000 compounds, about 900 (0.69%) were called active. Shown is part of a subset that was picked to be rich in actives. A number with no mark means an inactive call.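 The calls were made as follows: active = inhibition above a set limit, placed 3 SD over the median of all compounds (cut at about 26% in these data); inactive = the rest.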"}
{"assay": "compounds extending yeast replicative lifespan, primary screen, S. cerevisiae, OD615 (AID 775);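 also: 0% = nicotinamide-treated wells and 100% = cells grown without nicotinamide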", "details": "S. cerevisiae growth with nicotinamide, at 10 µM, stronger effect = higher value, deaD strain in restrictive glucose medium", "how_it_was_run": "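Measured by: optical density (absorbance) at 615 nm; System: modified budding yeast, DeaD strain; Medium: restrictive CSMM-D dextrose medium; Timing: 4 h preincubation then 48 h treatment at 30 °C.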"}
{"compound": "CN(C)CC1CCCCC1OC(=O)c1ccc(Cl)c(Cl)c1", "note": "(stereo not given)", "inhibition of the nicotinamide effect": "2.28%"}
{"compound": "CN(C)C(=O)Oc1cc(=O)n2c3c(cccc13)CCC2", "inhibition of the nicotinamide effect": "-0.91%"}
{"compound": "O=C(N/N=C/c1c(O)n(Cc2ccccc2)c(=O)[nH]c1=O)c1ccccc1", "inhibition of the nicotinamide effect": "-4.35%"}
{"compound": "CCCCCn1c(=O)c(C(=O)NCc2ccccn2)c(O)c2ccccc21", "inhibition of the nicotinamide effect": "36.3% (active)"}
{"compound": "CN1CCN(C(=S)SCC(=O)Nc2ccc(Cl)cc2C(=O)c2ccccc2)CC1", "inhibition of the nicotinamide effect": "2.18%"}
{"compound": "CC(=C1C(=O)c2ccccc2C1=O)N1CCN(CCN=Cc2c(O)n(C)c(=O)n(C)c2=O)CC1", "inhibition of the nicotinamide effect": "26.9% (active)"}
{"compound": "C=CCn1c(O)c(/C=N/N2CCOCC2)c(=O)[nH]c1=S", "inhibition of the nicotinamide effect": "-2.87%"}
{"compound": "COc1cc(C(c2c(O)c3ccccc3oc2=O)c2c(C)n(C)n(-c3ccccc3)c2=O)ccc1O", "note": "(stereo not given)", "inhibition of the nicotinamide effect": "0.56%"}
{"compound": "Cc1ccc(-n2c(-c3ccc([N+](=O)[O-])cc3)nc3ccccc3c2=O)cc1", "inhibition of the nicotinamide effect": "2.14%"}
{"compound": "Cc1ccnc(-n2c(C)cc(/C=C3\\C(=O)NC(=S)N(C)C3=O)c2C)c1", "inhibition of the nicotinamide effect": "43.7% (active)"}
{"compound": "Cn1c(O)c(C=NCCCC(=O)O)c(=O)n(C)c1=O", "inhibition of the nicotinamide effect": "-5.17%"}
{"compound": "CNC(=S)N/N=C1\\C2CN3CCN(C2)CC1(c1ccccc1)C3", "inhibition of the nicotinamide effect": "6.05%"}
{"compound": "CC(C(=O)Nc1ccc(Cl)cc1Cl)N1CC=C(c2ccccc2)CC1", "note": "(stereo not given)", "inhibition of the nicotinamide effect": "-1.28%"}
{"compound": "COc1ccc(C(=O)CC2C(=O)N(C)C(=O)N(C)C2=O)cc1", "inhibition of the nicotinamide effect": "31% (active)"}
{"compound": "CCCCCn1c(=O)c(C(=O)Nc2c(C)n(C)n(-c3ccccc3)c2=O)c(O)c2ccccc21", "inhibition of the nicotinamide effect": "0.87%"}
{"compound": "O=C1NC(=O)N(c2ccc(F)cc2)C(=O)/C1=C/c1ccc2c(c1)CCCN2Cc1ccccc1", "inhibition of the nicotinamide effect": "-3.32%"}
{"compound": "O=C(CCNS(=O)(=O)c1ccccc1)Nc1ccc(Cl)cc1C(=O)c1ccccc1", "inhibition of the nicotinamide effect": "0.6%"}
{"compound": "COc1ccc(C(=O)C2CN(C)CC2C(=O)c2ccc(OC)cc2)cc1", "note": "(stereo not given)", "inhibition of the nicotinamide effect": "-7.58%"}
{"compound": "Cc1ccc(-n2c(C)cc(/C=C3\\C(=O)NC(=O)N(C)C3=O)c2C)cc1C", "inhibition of the nicotinamide effect": "4.25%"}
{"compound": "CC(=NC1CCN(Cc2ccccc2)CC1)c1c(O)n(C)c(=O)n(C)c1=O", "inhibition of the nicotinamide effect": "-9.29%"}
